Laboratory results from ChEMBL document CHEMBL2177092, “Phosphoramidate ProTides of the anticancer agent FUDR successfully deliver the preformed bioactive monophosphate in cells and confer advantage over the parent nucleoside” (J Med Chem, 2011).

How the values were obtained:
L1210 [1] = assay: Cytostatic activity against thymidine-kinase deficient mouse L1210 cells after 48 hrs by cell counting; type: functional, cell-based; conditions: L1210, 48 h
Outline: (§1)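 Suspension leukemia cells in DMEM with 10% FBS, 10 mM Hepes and 1 mM sodium pyruvate at 37 °C under 5% CO2. Seeded at 60 000 cells/well with graded compound levels. Grown 48 h (L1210) or 72 h (CEM), then counted by Coulter counter. Mean ± SD of two to four independent experiments.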

CCRF-CEM [2] = assay: Cytostatic activity against human CEM cells expressing human ENT1 transporter after 72 hrs by cell counting; type: functional, cell-based
Outline: (§2)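 Suspension leukemia cells in DMEM with 10% FBS, 10 mM Hepes and 1 mM sodium pyruvate at 37 °C under 5% CO2. Seeded at 60 000 cells/well with graded compound levels. Grown 48 h (L1210) or 72 h (CEM), then counted by Coulter counter. […] Mean ± SD of two to four independent experiments.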

CCRF-CEM [3] = assay: Cytostatic activity against human CEM/0 cells after 72 hrs by cell counting; type: functional, cell-based; outline: as §2
CCRF-CEM [4] = assay: Ratio of IC50 for human CEM cells expressing human ENT1 transporter in presence of NBMPR to IC50 for human CEM cells expressing human ENT1 transporter; type: functional
Outline: (§3)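 Human T-lymphocyte CEM cells with (CEM/hEnt-1) or lacking (CEM/hEnt-0) the hENT1 transporter were seeded at 60 000 cells/well with graded compound concentrations. Transporter-inhibition runs added dipyridamole (10 μM) or NBMPR (10 μM) to CEM/hEnt-1 cells. […] Ratios are formed against untreated CEM/hEnt-1 IC50. Mean of 2–4 experiments.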

CCRF-CEM [5] = assay: Cytostatic activity against ENT1 transporter-deficient human CEM cells after 72 hrs by cell counting; type: functional, cell-based; outline: as §2
CCRF-CEM [6] = assay: Ratio of IC50 for human CEM cells expressing human ENT1 transporter in presence of dipyridamole to IC50 for human CEM cells expressing human ENT1 transporter; type: functional; outline: as §3
CCRF-CEM [7] = assay: Cytostatic activity against human CEM cells expressing human ENT1 transporter after 72 hrs by cell counting in presence of NBMPR; type: functional, cell-based
Outline: (§4)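 CEM/hEnt-1 cells with 10 μM dipyridamole or 10 μM NBMPR added alongside graded compound levels, in DMEM with 10% FBS, 10 mM Hepes and 1 mM sodium pyruvate at 37 °C under 5% CO2. Seeded at 60 000 cells/well, counted by Coulter counter after 3 days.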

CCRF-CEM [8] = assay: Cytostatic activity against human CEM cells expressing human ENT1 transporter after 72 hrs by cell counting in presence of dipyridamole; type: functional, cell-based; outline: as §4
CCRF-CEM [9] = assay: Ratio of IC50 for ENT1 transporter-deficient human CEM cells to IC50 for human CEM cells expressing human ENT1 transporter after 72 hrs by cell counting; type: functional; outline: as §3
L1210 [10] = assay: Ratio of IC50 for Mycoplasma hyorhinis-infected mouse L1210 cells to IC50 for mouse L1210/0 cells after 48 hrs by cell counting; type: functional
Outline: (§5)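 Murine L1210/0 cells were compared with L1210/TK cells, selected for resistance to 5-bromo-2'-dUrd, and with L1210.Hyor cells, chronically infected with Mycoplasma hyorhinis. Cells were grown in DMEM with 10% FBS, 10 mM Hepes and 1 mM pyruvate at 37 °C and 5% CO2, then seeded at 60 000 cells/well with compound. They were Coulter-counted after 48 h. […] Mean of 2–4 experiments.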

[11] = Cytostatic activity against mouse L1210/0 cells after 48 hrs by cell counting; type: functional, cell-based; conditions: L1210/0, 48 h; outline: as §1
CCRF-CEM [12] = assay: Cytostatic activity against thymidine-kinase deficient human CEM cells after 72 hrs by cell counting; type: functional, cell-based; outline: as §1
L1210 [13] = assay: Cytostatic activity against Mycoplasma hyorhinis-infected mouse L1210 cells after 48 hrs by cell counting; type: functional, cell-based; conditions: L1210, 48 h; outline: as §1
HeLa [14] = assay: Cytostatic activity against human HeLa cells […] by cell counting; type: functional, cell-based
HeLa [15] = assay: Cytostatic activity against thymidine-kinase deficient human HeLa cells […]; type: functional, cell-based
[16] = Ratio of 5-FU IC50 to compound IC50 for mouse L1210/0 cells after 48 hrs by cell counting; type: functional
L1210 [17] = assay: Ratio of IC50 for thymidine-kinase deficient mouse L1210 cells to IC50 for mouse L1210/0 cells after 48 hrs by cell counting; type: functional; outline: as §5
[18] = Stability of the compound in potassium phosphate buffer at pH 7.4 assessed as E.coli thymidine phosphorylase-mediated release of 5-FU after 5 mins by [19F] NMR spectroscopy; type: ADME; conditions: pH 7.4, 5 min
Outline: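 Compound (6.0 mg) in methanol-d4 plus 300 mM potassium phosphate buffer pH 7.4. […] 19F NMR recorded at 5 min, 14 h and 72 h at 25 °C, with 5-FU identified by its signal near δF 169.50 ppm.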

SMILES	IC50 (L1210 [1])	IC50 (CCRF-CEM [2])	IC50 (CCRF-CEM [3])	Ratio IC50 (CCRF-CEM [4])	IC50 (CCRF-CEM [5])	Ratio IC50 (CCRF-CEM [6])	IC50 (CCRF-CEM [7])	IC50 (CCRF-CEM [8])	Ratio IC50 (CCRF-CEM [9])	Ratio IC50 (L1210 [10])	IC50 [11]	IC50 (CCRF-CEM [12])	IC50 (L1210 [13])	IC50 (HeLa [14])	IC50 (HeLa [15])	Ratio IC50 [16]	Ratio IC50 (L1210 [17])	Stability [18]
CC(C)(NP(=O)(OC[C@H]1O[C@@H](n2cc(F)c(=O)[nH]c2=O)C[C@@H]1O)Oc1cccc2ccccc12)C(=O)OCc1ccccc1 (mixture of isomers)	130 nM	50 nM	160 nM	2	400 nM	2	280 nM	160 nM	7	2.4	19 nM	2400 nM	45 nM	78 nM	3100 nM	–	–	–
CCOC(=O)C(C)(C)NP(=O)(OC[C@H]1O[C@@H](n2cc(F)c(=O)[nH]c2=O)C[C@@H]1O)Oc1cccc2ccccc12 (mixture of isomers)	820 nM	210 nM	360 nM	2	1400 nM	2	620 nM	520 nM	7	3	56 nM	6900 nM	170 nM	200 nM	3200 nM	–	–	–
CCOC(=O)[C@H](C)NP(=O)(OC[C@H]1O[C@@H](n2cc(F)c(=O)[nH]c2=O)C[C@@H]1O)Oc1ccccc1 (mixture of isomers)	940 nM	–	920 nM	–	–	–	–	–	–	5	110 nM	14000 nM	540 nM	480 nM	9800 nM	–	–	–
CC(C)OC(=O)[C@H](C)NP(=O)(OC[C@H]1O[C@@H](n2cc(F)c(=O)[nH]c2=O)C[C@@H]1O)Oc1ccccc1 (mixture of isomers)	1100 nM	–	1000 nM	–	–	–	–	–	–	14	50 nM	30000 nM	700 nM	710 nM	25000 nM	–	–	–
CCOC(=O)[C@@H](NP(=O)(OC[C@H]1O[C@@H](n2cc(F)c(=O)[nH]c2=O)C[C@@H]1O)Oc1ccccc1)C(C)C (mixture of isomers)	42000 nM	–	1000 nM	–	–	–	–	–	–	22	200 nM	> 250000 nM	4400 nM	1200 nM	27000 nM	–	–	–
CC(C)C[C@H](NP(=O)(OC[C@H]1O[C@@H](n2cc(F)c(=O)[nH]c2=O)C[C@@H]1O)Oc1ccccc1)C(=O)OCc1ccccc1 (mixture of isomers)	2000 nM	–	240 nM	–	–	–	–	–	–	3.2	54 nM	16000 nM	170 nM	67 nM	5600 nM	–	–	–
CC[C@H](C)[C@H](NP(=O)(OC[C@H]1O[C@@H](n2cc(F)c(=O)[nH]c2=O)C[C@@H]1O)Oc1ccccc1)C(=O)OCc1ccccc1 (mixture of isomers)	1100 nM	–	1000 nM	–	–	–	–	–	–	2.2	980 nM	30000 nM	2200 nM	710 nM	25000 nM	–	–	–
O=C(OCc1ccccc1)[C@H](Cc1ccccc1)NP(=O)(OC[C@H]1O[C@@H](n2cc(F)c(=O)[nH]c2=O)C[C@@H]1O)Oc1ccccc1 (mixture of isomers)	39000 nM	–	250 nM	–	–	–	–	–	–	35	16 nM	11000 nM	560 nM	14 nM	12000 nM	–	–	–
CCOC(=O)C(C)(C)NP(=O)(OC[C@H]1O[C@@H](n2cc(F)c(=O)[nH]c2=O)C[C@@H]1O)Oc1ccccc1 (mixture of isomers)	4600 nM	370 nM	650 nM	2	5800 nM	2	2560 nM	2350 nM	7	8.7	30 nM	22000 nM	260 nM	590 nM	17000 nM	–	–	–
CC(C)(NP(=O)(OC[C@H]1O[C@@H](n2cc(F)c(=O)[nH]c2=O)C[C@@H]1O)Oc1ccccc1)C(=O)OCc1ccccc1 (mixture of isomers)	180 nM	170 nM	230 nM	2	1200 nM	2	610 nM	260 nM	7	0.69	29 nM	4800 nM	20 nM	240 nM	3700 nM	–	–	–
C[C@H](NP(=O)(OC[C@H]1O[C@@H](n2cc(F)c(=O)[nH]c2=O)C[C@@H]1O)Oc1cccc2ccccc12)C(=O)OCc1ccccc1 (mixture of isomers) [FOSIFLOXURIDINE NAFALBENAMIDE]	45 nM	50 nM	68 nM	2	600 nM	2	260 nM	130 nM	7	2.27	11 nM	310 nM	25 nM	65 nM	2500 nM	30	5	–
O=c1[nH]c(=O)n([C@H]2C[C@H](O)[C@@H](COP(=O)(O)O)O2)cc1F [5-FLUORODEOXYURIDYLATE]	–	50 nM	–	20	3600 nM	20	1060 nM	1740 nM	72	–	–	–	–	–	–	–	–	–
O=c1[nH]c(=O)n([C@H]2C[C@H](O)[C@@H](CO)O2)cc1F [FLOXURIDINE]	–	40 nM	22 nM	–	2500 nM	–	800 nM	–	–	–	–	–	–	50 nM	–	–	–	Unstable
O=c1[nH]cc(F)c(=O)[nH]1 [FLUOROURACIL]	320 nM	–	–	–	–	–	–	–	–	–	–	12000 nM	–	–	230 nM	–	–	Unstable
